Columns and labels:
[1] = test system: ubiquitin; assay: ELISA, negative control protein ubiquitin; format: binding; settings: serial dilutions of Fab
Outline: (§1)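 Proteins coated overnight at 4°C in PBS: full-length C-His p67 (Expi293, Ni-NTA), p67 fragments (E. coli BL21(DE3), GST/6xHis fusion, glutathione resin, TEV cleavage where needed), ubiquitin or BSA. Fab detected with HRP anti-FLAG, IgG with HRP anti-Fc. Eight washes with PBS/0.25% Tween 20 between steps. TMB 2 min, stopped with 1.0 M phosphoric acid, A450 read.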

[2] = test system: full‐length p67; assay: ELISA, binding to full-length p67; set-up: species or system Theileria parva; settings: 50 nM antibody
Outline: as §1

[3] = test system: p67^1 (residues 572–612); assay: ELISA, binding to p67^1; set-up: species or system Theileria parva; settings: 50 nM antibody
Outline: as §1

[4] = test system: T. parva sporozoites; assay: In vitro sporozoite neutralization assay with bovine PBMCs; format: cell-based, Theileria parva; settings: exact values not determined due to incomplete fitting
[5] = test system: His‐p67C (p67 residues 572–651); assay: ELISA, binding to immobilized p67C; set-up: species or system Theileria parva; settings: 50 nM antibody
Outline: as §1

[6] = test system: bovine serum albumin; assay: ELISA, negative control protein BSA; format: binding; settings: serial dilutions of Fab
Outline: as §1

B1: Fab B11: phage-derived synthetic human Fab binding p67C, neutralizes T. parva sporozoites (antibody, V domains shown)
VH: EVQLVESGGGLVQPGGSLRLSCAASGFNISSSSIHWVRQAPGKGLEWVASISPYYSSTSYADSVKGRFTISADTSKNTAYLQMNSLRAEDTAVYYCARGPGYAMDYWGQGTLVTVSS
VL: DIQMTQSPSSLSASVGDRVTITCRASQSVSSAVAWYQQKPGKAPKLLIYSASSLYSGVPSRFSGSRSGTDFTLTISSLQPEDFATYYCQQYYYAPITFGQGTKVEIK
Binding to control protein ubiquitin [1]: no detectable binding | Binding to full-length p67 [2]: bound | Binding to p67^1 [3]: bound | Fold less neutralizing potency than IgGs B11 and 21.4 [4]: roughly 10 fold | Binding to p67C [5]: bound | Binding to control protein bovine serum albumin [6]: no detectable binding

Reference: publication PMC12086512 (Protein Science : A Publication of the Protein Society, 2025)
